In publication PMC7932937 (Clinical Pharmacokinetics, 2020):
Where two headings read alike, the source gives them in different places.

Tests used:
[1] = system: baseline non-HDL-cholesterol; assay: Covariate analysis on baseline non-HDL-cholesterol in the PK/PD model; assay type: in vivo, people living with HIV; conditions: coadministration, final PK/PD model covariate
How it was run: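 Indirect-response model linked to the final population PK model (plasma rosuvastatin by UHPLC-MS/MS; daily doses 5–20 mg). Drug inhibits kin, with kout = kin/baseline. Covariates (ARV regimen, comedications, diabetes, weight, AST, ALT, age) were tested on baseline only, by stepwise forward inclusion and backward deletion. Continuous covariates were median-centred (linear or allometric), categorical ones coded 0/1. Cholesterol was measured enzymatically (cholesterol oxidase).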

[2] = cited from earlier work
[3] = Population pharmacokinetic model; assay type: in vivo, people living with HIV
How it was run: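 Adults with HIV on rosuvastatin 5–20 mg daily. Plasma came from a rich-sampling study and from sparse samples at cohort visits, 0.2–38.5 h post-dose, and was assayed by UHPLC-MS/MS. Models tested one or two compartments with first-order, zero-order or mixed absorption. Absorption parameters were fixed from the rich data. Between-subject variability was log-normal; residual error additive on the log scale. Covariate thresholds: ΔOFV 3.84 forward, 7.88 backward.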

[4] = literature values ref 12, 26, 27; cited from earlier work
[5] = coadministered with cobicistat-boosted darunavir ref 20
[6] = coadministered with ritonavir-boosted atazanavir ref 19
[7] = coadministered with ritonavir-boosted darunavir ref 9
[8] = coadministered with ritonavir-boosted lopinavir ref 30
[9] = estimated from full PK profiles (rich sampling), without variability

Row | Cl decrease with boosted PIs that the study was powered to rule out ([3]; coadministered boosted PIs, univariate analysis) | absorption rate constant [3, 9] | duration of zero-order absorption [3, 9] | increase in rosuvastatin Vc ([3]; in women, univariate testing, not significant in multivariate analysis) | SMILES | decrease in the baseline non-HDL-cholesterol value [1] | increase in rosuvastatin AUC0–24 [2, 5] | increase in rosuvastatin Cmax [2, 5] | increase in rosuvastatin AUC0–24 [2, 6] | increase in rosuvastatin Cmax [2, 6] | increase in rosuvastatin AUC0–24 [2, 7] | increase in rosuvastatin Cmax [2, 7] | increase in rosuvastatin AUC0–24 [2, 8] | increase in rosuvastatin Cmax [2, 8] | volume of distributions [4]
1 | – | – | – | – | Cc1cc(C#N)cc(C)c1Oc1nc(Nc2ccc(C#N)cc2)nc(N)c1Br [etravirine] | 14% | – | – | – | – | – | – | – | – | –
2 | ≤ 22% | 0.306 h⁻¹ | 0.461 h | three-fold | CC(C)c1nc(N(C)S(C)(=O)=O)nc(-c2ccc(F)cc2)c1/C=C/[C@@H](O)C[C@@H](O)CC(=O)O [rosuvastatin] | – | 93% | 277% | 213% | 600% | 48% | 143% | 110% | 370% | 1255 to 4870 L
